The values that follow come from PMC6205205 (Medicinal chemistry (Shariqah (United Arab Emirates)), 2018).

pKi: −log10 of the molar value. Entries after “also recorded” stand apart in the source; their conditions may differ.

The target in experiment [1] is T1, IDH1(R132H) (Homo sapiens, UniProt O75874, R132H). In words: IDH1. The conditions noted are these: for Inhibitory activity against IDH1(R132H), in words: compound screening at 50 μM. The experiment is classed as biochemical.
Experiment [2] has as its target WT IDH1 (Homo sapiens, UniProt O75874). In words: Enzyme inhibition of wild-type IDH1. The experiment is classed as biochemical.
Experiment [3] has as its target R132C IDH1 (Homo sapiens, UniProt O75874, R132C). In words: Enzyme inhibition of R132C mutant IDH1. The experiment is classed as biochemical.
For experiment [4], the system named is BT142 glioma cells with R132H IDH1 mutation. In words: Inhibition of proliferation of glioma stem-like cells. The experiment is classed as cell-based, human. The conditions noted are these: 5 μM, 14 days treatment. The method in brief: (§1)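 Patient-derived glioma cells grown as neurospheres in serum-free medium at 37 °C, 5% CO₂, 100% humidity. Cells seeded at 2000/well and exposed to increasing concentrations of test compound for 14 days. Viability read by Cell Counting Kit-8 following the kit protocol.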

Experiment [5] concerns BXD-3752 glioma cells without IDH1 mutation. The experiment is described as above. The note with it: 5 μM, 14 days treatment, no IDH1 mutation. The experiment is classed as cell-based, human. The method in brief:
as §1

The target of experiment [6] is T1, IDH1(R132H). In words: Steady-state kinetic study, mode of inhibition. The experiment is classed as biochemical. The method in brief: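 IDH1(R132H) was expressed in E. coli and purified. Initial velocities were taken as the linear rate of NADPH consumption, followed by UV absorbance at 340 nm. Test compound, α-KG and NADPH levels were each varied. Data were fitted to competitive, noncompetitive and uncompetitive models, and the best model was chosen by highest R² and lowest AICc.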

T1 sequence (O75874 whole entry R132H): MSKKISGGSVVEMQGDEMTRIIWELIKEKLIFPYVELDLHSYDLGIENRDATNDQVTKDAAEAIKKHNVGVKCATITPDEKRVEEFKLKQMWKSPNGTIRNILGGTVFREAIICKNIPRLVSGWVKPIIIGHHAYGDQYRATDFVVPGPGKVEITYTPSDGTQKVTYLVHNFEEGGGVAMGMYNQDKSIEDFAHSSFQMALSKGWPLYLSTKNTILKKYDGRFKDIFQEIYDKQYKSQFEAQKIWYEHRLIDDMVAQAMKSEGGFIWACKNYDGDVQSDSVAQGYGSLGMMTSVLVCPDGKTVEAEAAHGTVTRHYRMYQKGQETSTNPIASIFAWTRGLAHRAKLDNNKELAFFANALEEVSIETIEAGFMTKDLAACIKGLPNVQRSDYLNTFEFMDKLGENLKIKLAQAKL
Chain of R132C IDH1 (O75874 whole entry R132C): as the sequence (O75874 whole entry R132H) above, with H132C counted along it
Chain of WT IDH1 (O75874 whole entry): as the sequence (O75874 whole entry R132H) above, with H132R counted along it

The compound `O=S(=O)(Nc1cc(Oc2ccccc2)c(O)c2ccccc12)c1ccc(Br)cc1` [Compound 1, 4-bromo-N-(4-hydroxy-3-phenoxynaphthalen-1-yl)benzenesulfonamide] showed a pKi in experiment [1] of 5.09.
On to `O=S(=O)(Nc1cc(Br)c(O)c2ccccc12)c1ccc(Br)cc1` [Compound 2, 4-bromo-N-(3-bromo-4-hydroxynaphthalen-1-yl)benzenesulfonamide], for which the results for the pKi in experiment [2], in experiment [3] and in experiment [1] were less than 4.30, less than 4.30 and 5.39, respectively. Besides, in experiment [1] (IDH1(R132H), vs compound 1), the “Fold increased inhibitory activity relative to compound 1” value is given as ~ 2 fold.
Consider `Cc1ccc(-c2cc(NS(=O)(=O)c3ccc(C)cc3)c3ccccc3c2O)cc1` [Compound 3, N-(4-hydroxy-3-(p-tolyl)naphthalen-1-yl)-4-methylbenzenesulfonamide], for which, in experiment [4], the “Activity against proliferation of BT142 glioma cells” value (from here on “Activity … of BT142 glioma cells”) is “did not exhibit activity”. Besides, the “Activity against proliferation of BXD-3752 glioma cells” value (“Activity … of BXD-3752 glioma cells” for short) in experiment [5] is reported as “did not exhibit activity”. In addition, the “Inhibitory activity against IDH1(R132H), in words” value (“Inhibitory activity … in words” below) in experiment [1] was “inactive”.
For the compound `O=S(=O)(Nc1cc(-c2ccc3ccccc3c2)c(O)c2ccccc12)c1ccc(Br)cc1` [Compound 4, 4-bromo-N-(1-hydroxy-[2,2’-binaphthalen]-4-yl)benzenesulfonamide], the “Inhibitory activity … in words” value in experiment [1] is “inactive”.
Consider `O=C(O)CCc1cc(NS(=O)(=O)c2ccc(Br)cc2)c2ccccc2c1O` [Compound 5, 3-(4-((4-bromophenyl)sulfonamido)-1-hydroxynaphthalen-2-yl)propanoic acid], for which the pKi in experiment [1] is 4.76.
Same read-out and setting: next, `O=P(O)(O)CCc1cc(NS(=O)(=O)c2ccc(Br)cc2)c2ccccc2c1O` [Compound 6, (2-(4-((4-bromophenyl)sulfonamido)-1-hydroxynaphthalen-2-yl)ethyl)phosphonic acid]: 5.62; `COc1ccc(S(=O)(=O)Nc2cc(CCC(=O)O)c(O)c3ccccc23)cc1` [Compound 7, 3-(1-hydroxy-4-((4-methoxyphenyl)sulfonamido)naphthalen-2-yl)propanoic acid]: 4.99; `O=S(=O)(Nc1cc(Br)c(O)c2ccccc12)c1ccc(F)cc1` [Compound 8, N-(3-bromo-4-hydroxynaphthalen-1-yl)-4-fluorobenzenesulfonamide]: approximately 4.60.
In the case of `Cc1ccc(S(=O)(=O)Nc2cc(Br)c(O)c3ccccc23)cc1` [Compound 9, N-(3-bromo-4-hydroxynaphthalen-1-yl)-4-methylbenzenesulfonamide], the pKi in experiment [2] is less than 4.30; in experiment [3], less than 4.30; in experiment [1], 5.92. Moreover, the “Activity … of BT142 glioma cells” value in experiment [4] is recorded as “strongly inhibited the growth; also recorded: strong activity”. For the same compound, the “Activity … of BXD-3752 glioma cells” value in experiment [5] was “did not show activity; also recorded: did not significantly affect growth”. Also, the “Fold more active than compound 2” value in experiment [1] (IDH1(R132H), vs compound 2) is ~ 4 ×. The “Mode of inhibition against the cofactor NADPH” value in experiment [6] (variable NADPH, Michaelis-Menten plot) is given as “noncompetitive mode of action; also recorded: non-competitive inhibitor”. Further, the “Mode of inhibition against the substrate α-KG” value in experiment [6] (variable α-KG, Lineweaver-Burk plot) is listed as “competitive inhibitor”.
`O=S(=O)(Nc1cc(Br)c(O)c2ccccc12)c1ccc(-c2ccccc2)cc1` [Compound 10, N-(3-bromo-4-hydroxynaphthalen-1-yl)-[1,1’-biphenyl]-4-sulfonamide]: the results for the pKi in experiment [2], in experiment [3] and in experiment [1] were less than 4.30, 4.44 and 6.22, respectively. Moreover, the “Activity … of BT142 glioma cells” value in experiment [4] is “strongly inhibited the growth; also recorded: strong activity”. In addition, in experiment [5], the “Activity … of BXD-3752 glioma cells” value is reported as “did not show activity; also recorded: did not significantly affect growth”.
As to `O=S(=O)(Nc1cc(Br)c(O)c2ccccc12)c1ccc2ccccc2c1` [Compound 11, N-(3-bromo-4-hydroxynaphthalen-1-yl)naphthalene-2-sulfonamide], the pKi in experiment [2] is less than 4.30; in experiment [3] it was less than 4.30; in experiment [1] it was 6.10.
In experiment [1], `Cc1ccc(S(=O)(=O)Nc2ccc(O)c3ccccc23)cc1` [Compound 12, N-(4-hydroxynaphthalen-1-yl)-4-methylbenzenesulfonamide] showed a negative-log Ki (pKi) of 5.17. For the same compound, the “Fold less active than compound 9” value in experiment [1] (IDH1(R132H), vs compound 9) is ~ 6 fold.
In the case of `O=S(=O)(Nc1ccc(O)c2ccccc12)c1ccccc1` [Compound 13, N-(4-hydroxynaphthalen-1-yl)benzenesulfonamide], in experiment [1], the pKi is 4.95.
On to `O=S(=O)(Nc1ccc(O)c(Oc2ccccc2)c1)c1ccc(Br)cc1` [Compound 14, 4-bromo-N-(4-hydroxy-3-phenoxyphenyl)benzenesulfonamide], for which, in experiment [1], the “Inhibitory activity … in words” value is on record as “Devoid of activity”.
Consider `O=S(=O)(Nc1ccc(O)cc1)c1ccc(Br)cc1` [Compound 17, 4-bromo-N-(4-hydroxyphenyl)benzenesulfonamide], for which, in experiment [1], the pKi was 5.14.
On the same count and under the same terms, next, `O=S(=O)(Nc1cccc(Br)c1)c1ccc(Br)cc1` [Compound 18, 4-bromo-N-(3-bromophenyl)benzenesulfonamide]: 5.05.
In the case of `O=S(=O)(Nc1ccccc1)c1ccc(Br)cc1` [Compound 19, 4-bromo-N-phenylbenzenesulfonamide], in experiment [1], the “Inhibitory activity … in words” value is “inactive”.
Turning to `O=S(=O)(Nc1ccc(F)c(Cl)c1)c1ccc(Br)cc1` [Compound 20, 4-bromo-N-(3-chloro-4-fluorophenyl)benzenesulfonamide], the pKi in experiment [1] is 4.79.

A word on the pKi: it is −log10 of the Ki, conventionally taken in molar units. Low readings indicate a high Ki, high ones a low Ki.
